This note sets out measurements from ChEMBL document CHEMBL3593206, “SAR Studies of Exosite-Binding Substrate-Selective Inhibitors of A Disintegrin And Metalloprotease 17 (ADAM17) and Application as Selective in Vitro Probes” (J Med Chem, 2015).

Series [1] has as its target T1, Disintegrin and metalloproteinase domain-containing protein 10 (Homo sapiens) (UniProt O14672).
T1 sequence (whole entry): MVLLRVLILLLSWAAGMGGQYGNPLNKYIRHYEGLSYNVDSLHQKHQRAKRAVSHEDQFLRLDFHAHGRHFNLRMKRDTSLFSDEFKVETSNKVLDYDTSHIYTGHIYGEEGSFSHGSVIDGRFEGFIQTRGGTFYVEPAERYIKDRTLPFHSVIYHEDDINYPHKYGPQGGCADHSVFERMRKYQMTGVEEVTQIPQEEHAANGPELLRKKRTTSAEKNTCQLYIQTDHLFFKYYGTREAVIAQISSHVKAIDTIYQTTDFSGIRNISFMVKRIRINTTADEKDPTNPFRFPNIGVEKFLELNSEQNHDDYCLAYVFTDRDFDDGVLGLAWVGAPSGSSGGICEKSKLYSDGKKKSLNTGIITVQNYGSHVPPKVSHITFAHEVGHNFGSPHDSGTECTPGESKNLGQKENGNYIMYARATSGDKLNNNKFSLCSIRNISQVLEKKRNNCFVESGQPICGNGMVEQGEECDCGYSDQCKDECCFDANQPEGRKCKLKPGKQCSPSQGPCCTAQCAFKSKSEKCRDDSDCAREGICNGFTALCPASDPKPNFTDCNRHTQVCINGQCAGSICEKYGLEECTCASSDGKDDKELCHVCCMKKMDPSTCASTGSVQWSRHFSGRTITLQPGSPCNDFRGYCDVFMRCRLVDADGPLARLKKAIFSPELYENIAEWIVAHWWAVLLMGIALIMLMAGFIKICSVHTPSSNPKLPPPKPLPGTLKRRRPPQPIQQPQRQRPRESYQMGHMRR
The series can be described thus: Inhibition of ADAM10 (unknown origin) at 100 uM preincubated for 30 mins followed by substrate addition measured every 30 mins for 2 hrs by fluorescence assay relative to control. The method in brief: (§1)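 Enzyme at 30 nM (3× solution) in 10 mM Hepes, 0.001% Brij-35, pH 7.5. Inhibitor series of 10 points, 1:3, from 300 μM, preincubated 30 min at RT. Glycosylated substrate added from a 30 μM 3× solution. Fluorescence (ex 360/em 460 nm) read every 30 min for 2 h. Inhibition taken from hydrolysis rates against substrate-only and substrate-plus-enzyme wells.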

Series [2] deals with T2, Disintegrin and metalloproteinase domain-containing protein 17 (Homo sapiens, UniProt P78536). The series can be described thus: Inhibition of ADAM17 (unknown origin) preincubated for 30 mins followed by substrate addition measured every 30 mins for 2 hrs by fluorescence assay. The procedure, abridged: as §1
The target in series [3] is T3, Neutrophil collagenase (Homo sapiens, UniProt P22894). Nature of the series: Inhibition of MMP8 (unknown origin) using Mca-KLPGL-Dnp-AR as substrate preincubated for 30 mins followed by substrate addition measured after 1 hr by fluorescence assay. The procedure, abridged:
(§2)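 Inhibitor as 10-point 1:3 dilutions from 300 μM, 30 min at RT. Substrate added from a 30 μM 3× solution. Single fluorescence read (ex 324/em 393 nm) after 1 h at RT.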
Target sequence in this assay (P22894 whole entry): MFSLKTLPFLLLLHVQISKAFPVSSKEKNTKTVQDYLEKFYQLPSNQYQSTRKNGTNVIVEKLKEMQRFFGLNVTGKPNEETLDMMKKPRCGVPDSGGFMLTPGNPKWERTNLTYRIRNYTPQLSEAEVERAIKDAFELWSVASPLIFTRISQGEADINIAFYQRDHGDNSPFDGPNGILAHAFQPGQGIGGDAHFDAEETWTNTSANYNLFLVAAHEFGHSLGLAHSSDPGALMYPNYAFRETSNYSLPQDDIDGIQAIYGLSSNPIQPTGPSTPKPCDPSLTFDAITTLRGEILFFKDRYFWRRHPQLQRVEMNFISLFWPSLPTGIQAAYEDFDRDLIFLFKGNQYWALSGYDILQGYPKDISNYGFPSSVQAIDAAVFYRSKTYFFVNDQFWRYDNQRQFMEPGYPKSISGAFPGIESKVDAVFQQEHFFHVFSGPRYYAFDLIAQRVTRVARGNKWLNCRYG

Series [4] concerns the target T4, Matrix metalloproteinase-14 (Homo sapiens, UniProt P50281). Nature of the series: Inhibition of MMP14 (unknown origin) using Mca-KLPGL-Dnp-AR as substrate preincubated for 30 mins followed by substrate addition measured after 1 hr by fluorescence assay. The method in brief:
as §2

For series [5], the target named is T3, Neutrophil collagenase. The series can be described thus: Inhibition of MMP8 (unknown origin) using Mca-KLPGL-Dnp-AR as substrate at 100 uM preincubated for 30 mins followed by substrate addition measured after 1 hr by fluorescence assay relative to control. The procedure, abridged:
as §2
Target sequence in this assay (P22894 101-467 limits assumed): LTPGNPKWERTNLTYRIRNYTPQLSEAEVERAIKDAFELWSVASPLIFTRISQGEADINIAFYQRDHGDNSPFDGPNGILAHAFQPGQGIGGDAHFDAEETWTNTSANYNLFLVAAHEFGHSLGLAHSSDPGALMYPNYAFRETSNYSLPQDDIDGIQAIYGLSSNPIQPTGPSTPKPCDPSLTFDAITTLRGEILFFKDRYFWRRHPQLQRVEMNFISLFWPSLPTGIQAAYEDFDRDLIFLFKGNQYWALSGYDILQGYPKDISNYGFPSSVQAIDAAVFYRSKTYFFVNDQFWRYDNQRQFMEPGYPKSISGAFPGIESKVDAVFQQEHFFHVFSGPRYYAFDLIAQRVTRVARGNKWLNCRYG

In series [6] the target is T4, Matrix metalloproteinase-14. Nature of the series: Inhibition of MMP14 (unknown origin) using Mca-KLPGL-Dnp-AR as substrate at 100 uM preincubated for 30 mins followed by substrate addition measured after 1 hr by fluorescence assay relative to control.
In series [7] the target is T2, Disintegrin and metalloproteinase domain-containing protein 17. Nature of the series: Inhibition of ADAM17 (unknown origin) at 100 uM preincubated for 30 mins followed by substrate addition measured every 30 mins for 2 hrs by fluorescence assay relative to control. The method in brief:
as §1

Series [8] can be described thus: Cytotoxicity against CHOK1 cells assessed as inhibition of cell viability up to 33 uM after 72 hrs by CellTiter-Glo assay. The series is classed as cell-based, Cricetulus griseus. Conditions: chinese hamster, cho-k1, 72 h.
Series [9] concerns A549. Nature of the series: Cytotoxicity against human A549 cells assessed as inhibition of cell viability up to 33 uM after 72 hrs by CellTiter-Glo assay. It is filed as cell-based. The note with it: a549, 72 h.
The target in series [10] is T2, Disintegrin and metalloproteinase domain-containing protein 17. Nature of the series: Inhibition of ADAM17 in HTSMC assessed as inhibition of LPS-stimulated IL-8 shedding at 10 uM preincubated for 30 mins followed by LPS challenge measured after 4 to 24 hrs by ELISA. The procedure, abridged:
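HTSMCs stimulated with LPS for IL-8 release; compounds at 10 μM. Mean ± SEM, n = 3 from three independent experiments; one-way ANOVA with Dunnett post hoc test.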

Series [11] addresses T1, Disintegrin and metalloproteinase domain-containing protein 10 (Homo sapiens). The series can be described thus: Inhibition of ADAM10 in HTSMC assessed as inhibition of PMA-stimulated release of CXCL16 at 10 uM preincubated for 30 mins followed by PMA challenge measured after 4 to 24 hrs by ELISA.
Series [12] deals with T2, Disintegrin and metalloproteinase domain-containing protein 17. The series can be described thus: Inhibition of ADAM17 in human HT1080 cells assessed as inhibition of PMA-stimulated PTK7 L622D mutant shedding at 25 to 100 uM after 16 hrs by Western blot analysis. It is filed as cell-based. The note with it: HT-1080. The method in brief:
(§3)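 PTK7 shedding tested at 25, 50 and 100 μM in PMA-stimulated cells. HT1080 fibrosarcoma cells carried the L622D PTK7 mutant uncleavable by MT1-MMP; SW480 colorectal cells expressed wild-type PTK7 endogenously. Soluble PTK7 was detected.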

Series [13] shares this target. The series can be described thus: Inhibition of ADAM17 in human SW480 cells assessed as inhibition of PMA-stimulated wild type PTK7 shedding at 25 to 100 uM after 16 hrs by Western blot analysis. The series is classed as cell-based. The method in brief: as §3
Series [14] has the same target. The series can be described thus: Inhibition of ADAM17 in human A549 cells assessed as inhibition of PMA-stimulated heregulin shedding at 40 uM incubated for 1 hr followed by PMA stimulation measured after 1 hr. The series is classed as cell-based. The method in brief:
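Heregulin shedding in A549 cells, with all compounds tested at 40 μM.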

The target is the same in series [15]. The series can be described thus: Inhibition of ADAM17 in human A549 cells assessed as effect on PMA-stimulated TGFalpha shedding up to 100 uM preincubated for 1 hr followed by PMA stimulation measured after 1 hr by ELISA. It is filed as cell-based. The method in brief:
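TGFα shedding from PMA-treated A549 cells tested up to 100 μM. Marimastat at 10 μM served as control, with a non-PMA-treated control included; soluble TGFα measured in the supernatant.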

Series [16] deals with ADAM17 (Homo sapiens). The series can be described thus: Inhibition of ADAM17 in human SW480 cells assessed as inhibition of PMA-stimulated wild type PTK7 shedding at 25 to 100 uM after 16 hrs by Western blot analysis.
Series [17] concerns the target T1, Disintegrin and metalloproteinase domain-containing protein 10 (Homo sapiens). Nature of the series: Inhibition of ADAM10 in HTSMC assessed as inhibition of constitutive release of fractalkine/CX3CL1 at 10 uM preincubated for 30 mins measured after 4 to 24 hrs by ELISA.

T2 sequence (P78536 whole entry, the tested form may be a part): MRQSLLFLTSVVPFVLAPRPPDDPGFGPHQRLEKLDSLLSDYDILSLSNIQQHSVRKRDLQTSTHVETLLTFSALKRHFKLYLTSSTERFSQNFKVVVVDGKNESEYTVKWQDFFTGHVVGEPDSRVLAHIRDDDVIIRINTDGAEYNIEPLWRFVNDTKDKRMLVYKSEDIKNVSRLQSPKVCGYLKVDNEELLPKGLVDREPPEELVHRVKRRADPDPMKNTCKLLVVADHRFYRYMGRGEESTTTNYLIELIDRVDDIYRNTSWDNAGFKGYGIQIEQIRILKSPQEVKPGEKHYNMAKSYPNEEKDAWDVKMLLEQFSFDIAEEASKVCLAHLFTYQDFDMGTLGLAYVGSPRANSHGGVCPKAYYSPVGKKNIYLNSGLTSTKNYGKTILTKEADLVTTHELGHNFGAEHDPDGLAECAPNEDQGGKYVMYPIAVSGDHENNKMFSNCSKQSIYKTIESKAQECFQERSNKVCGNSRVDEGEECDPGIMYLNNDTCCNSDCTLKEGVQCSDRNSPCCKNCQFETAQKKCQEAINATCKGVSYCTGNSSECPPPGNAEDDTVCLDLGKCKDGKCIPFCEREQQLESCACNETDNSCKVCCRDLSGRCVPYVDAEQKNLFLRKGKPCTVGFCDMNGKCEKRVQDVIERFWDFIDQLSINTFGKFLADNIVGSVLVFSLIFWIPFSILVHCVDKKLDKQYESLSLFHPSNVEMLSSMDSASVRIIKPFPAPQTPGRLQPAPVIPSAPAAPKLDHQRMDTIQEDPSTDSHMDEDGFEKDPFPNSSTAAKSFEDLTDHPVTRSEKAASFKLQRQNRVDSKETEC

Consider `CCCC[C@H]1CN([C@@H](Cc2ccc(O)cc2)CN2CCC[C@H]2CN2C(=O)C(=O)NC[C@H]2Cc2ccc3ccccc3c2)C(=O)C(=O)N1CCC12CC3CC(CC(C3)C1)C2`, for which the inhibition was 0% in [1]; 0% in [5]; 0% in [6]; 100% in series [7]; 62% in series [10]; 0% in series [11]. In addition, the inhibition in series [12], in series [13], in [14], in series [15], in series [16] and in series [17] was 0% in each case. Also, the IC50 in [2] is 5.7 µM; in series [3], over 100 µM; in series [4], over 100 µM. In addition, the Activity entry in [8] and in series [9] was “Non-toxic” in each case.
Regarding `O=C1NC[C@@H](Cc2ccc(O)cc2)N(C[C@@H]2CCCN2C[C@@H](Cc2ccc3ccccc3c2)N2CC(Cc3ccc(O)cc3)N(CCC34CC5CC(CC(C5)C3)C4)C(=O)C2=O)C1=O` (single isomer, unassigned), the inhibition in series [1] is 0%; in [5], 13%; in [6], 25%; in series [7], 95%; in series [10], 36%; in series [11] it was 0%. Further, the inhibition turned out to be 25% in [12]; 0% in [13]; 100% in series [14]; 0% in [15]; 0% in series [16]; 0% in [17]. Moreover, the IC50 in series [2] was 4.2 µM; in series [3], over 100 µM; in series [4] it was over 100 µM. Further, the Activity entry in series [8] and in series [9] was “Non-toxic” each time.
`O=C1NC[C@H](Cc2ccccc2)N(C[C@@H]2CCCN2C[C@@H](CC2CCCCC2)N2C[C@H](Cc3ccc(O)cc3)N(CCc3ccccc3)C(=O)C2=O)C1=O`: the inhibition in series [1] came out at 0%; in series [5], 28%; in series [6] it was 27%; in series [7] it was 100%; in series [10], 18%; in series [11] it was 0%. For the same molecule, the inhibition in series [12], in series [13], in series [14], in series [15], in [16] and in series [17] was 0% in each case. The IC50 in [2] was 5.4 µM; in [3], over 100 µM; in [4], over 100 µM. Also, the Activity result in series [8] and in [9] was “Non-toxic” throughout.
